SIAE inh – human SIAE inhibitors, primary screen, biochemical, fluorescence polarization, FP-Rh probe, 1536-well HTS. Sialate O-acetylesterase (Homo sapiens), Q9HAT2. SIAE FP-Rh probe binding. inhibition, % at 9.66 µM. 370,000 compounds, 0.69% hits. AID 1053197, 2014;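 active = inhibition above a cutoff: mean of compounds within the control limits plus 3 SD of those, cut at about 17% in these data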;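 note: 0% = plate median of compound wells and 100% = probe without SIAE protein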
DAGLB inh – DAGLB lipase inhibitors, primary screen, biochemical, fluorescence, HTS; HEK293T DAGLB membrane lysate, EnzChek fluorogenic substrate; inhibition, % at 5.17 µM; 340,000 compounds, 0.059% hits; AID 504411, 2011; in the data active = inhibition above about 34%;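 note: 0% = enzyme with vehicle and 100% = wells lacking enzyme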
HTRA1 inh – HTRA1 serine protease inhibitors, primary screen, biochemical, fluorescence polarization, HTS; inhibition, % at 5.96 µM; 340,000 compounds, 0.5% hits; Q92743; recombinant HTRA1, FP-rhodamine activity-based probe; in the data active = inhibition above about 36%;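 note: 0% = enzyme with DMSO and 100% = wells lacking enzyme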
Target sequence (Q92743 whole entry, looked up): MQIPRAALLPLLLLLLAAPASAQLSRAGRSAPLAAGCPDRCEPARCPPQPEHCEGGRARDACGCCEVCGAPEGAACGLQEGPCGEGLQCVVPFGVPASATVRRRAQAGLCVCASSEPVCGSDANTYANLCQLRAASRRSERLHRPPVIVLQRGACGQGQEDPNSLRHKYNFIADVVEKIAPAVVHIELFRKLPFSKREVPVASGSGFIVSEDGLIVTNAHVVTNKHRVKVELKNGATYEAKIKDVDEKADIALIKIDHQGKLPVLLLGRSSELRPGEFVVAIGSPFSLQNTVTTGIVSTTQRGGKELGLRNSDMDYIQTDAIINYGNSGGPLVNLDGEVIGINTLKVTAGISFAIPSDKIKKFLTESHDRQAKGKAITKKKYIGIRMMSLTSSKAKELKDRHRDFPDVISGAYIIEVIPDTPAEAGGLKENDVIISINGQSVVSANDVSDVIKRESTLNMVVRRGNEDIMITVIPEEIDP
mABHD4 FP – ABHD4 inhibitors, primary screen, biochemical, fluorescence polarization, mouse. (Lyso)-N-acylphosphatidylethanolamine lipase (Mus musculus), Q8VD66. purified mABHD4, FP-Rh probe fluorescence polarization. inhibition, % at 8.92 µM. 370,000 compounds, 0.54% hits. AID 720543, 2013;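 active = inhibition exceeding the mean over every tested compound plus 3 SD, cut at about 30% in these data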;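 note: 0% = plate median of compound wells and 100% = S159A mutant with DMSO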
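Assay system: wild-type mouse ABHD4 protein; compound: single nominal dose of 8.92 µM, 0.89% DMSO final; schedule: 45 min + 60 min at 25 °C; measured by: FP readout, ex 525 nm / em 598 nm; evaluation: % inhibition of FP-Rh probe binding versus controls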
TCR-CD3 inh – inhibitors of human TCR-CD3 interaction, primary screen, biochemical, fluorescence, TAMRA-labeled TCR probe | AID 651800, 2012 | T-cell receptor (TCR) | inhibition, % at 9.4 µM | 360,000 compounds, 0.37% hits;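 note: recombinant mutant TCR 2C K166C tagged with TAMRA read by polarization; 0% = receptor in buffer alone and 100% = receptor with positive control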
DAGLB confirm – DAGLB lipase inhibitors, retest, confirmation, biochemical, fluorescence, HEK293T membranes; shares compounds with DAGLB inh; HEK293T DAGLB membrane lysate, EnzChek fluorogenic substrate; 190 compounds, 73% hits; AID 504445, 2011; inhibition, % at 5.17 µM;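 active = mean inhibition over triplicate wells above a set limit taken from the primary lipase screen, cut at about 34% in these data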;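 note: 0% = DAGLB with DMSO and 100% = wells lacking DAGLB enzyme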
HTRA1 conf – HTRA1 protease inhibitors, retest, confirmation, biochemical, fluorescence polarization. recombinant HTRA1, FP-rhodamine activity-based probe. AID 540248, 2011. 1,600 compounds, 66% hits. inhibition, % at 5.96 µM. shares compounds with HTRA1 inh;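 active = mean inhibition over three repeats above a set limit taken from the earlier primary screen, cut at about 37% in these data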;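 note: 0% = HTRA1 with DMSO and 100% = wells lacking HTRA1; inhibitors block probe binding so polarization drops and inhibition rises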
BSA probe FL – compounds interfering with TAMRA-BSA probe, counter-screen for TCR-CD3 interaction inhibitor project, biochemical, fluorescence, TAMRA-labeled BSA | 1,200 compounds, 10% hits | inhibition, % at 9.4 µM | shares compounds with TCR-CD3 inh | TAMRA-labeled BSA probe fluorescence counterscreen; in the data active = inhibition above about 23%;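 note: 0% = buffer low control and 100% = reference high control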
TCR-CD3 inh conf – TCR-CD3 interaction inhibitors, retest, confirmation, biochemical, fluorescence, TAMRA-labeled TCR probe; 1,200 compounds, 48% hits; inhibition, % at 9.4 µM; AID 652036, 2013; shares compounds with TCR-CD3 inh; TAMRA-labeled TCR probe fluorescence binding assay
mABHD4 conf – ABHD4 inhibitors, retest, confirmation, biochemical, fluorescence polarization, mouse | AID 720658, 2013 | 1,800 compounds, 55% hits | purified mABHD4, FP-Rh probe fluorescence polarization | inhibition, % at 8.92 µM | shares compounds with mABHD4 FP;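 active = mean inhibition across replicates above the hit cutoff set in the primary screen, cut at about 30% in these data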;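 note: 0% = wild-type ABHD4 with DMSO and 100% = catalytically dead S159A mutant with DMSO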
SIAE confirm – human SIAE inhibitors, retest, confirmation, biochemical, fluorescence polarization, FP-Rh probe, triplicate | SIAE FP-Rh activity-based probe | shares compounds with SIAE inh | inhibition, % at 9.66 µM | AID 1117263, 2014 | 2,300 compounds, 13% hits;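 active = mean inhibition of the replicates above the hit cutoff set in the primary screen, cut at about 17% in these data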;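 note: 0% = SIAE with DMSO and probe and 100% = probe without SIAE; inhibitors lower polarization as more probe stays unbound to SIAE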
Starred values were filed as active, the others as inactive; x = no result given. This is a sample that favours compounds with a hit; in the whole collection about 1.5% have one here. Cut-off read from the data, not from the text of the source, unless noted: active = inhibition above about 19%; inactive = the rest.

SMILES | SIAE inh | DAGLB inh | HTRA1 inh | mABHD4 FP | TCR-CD3 inh | HTRA1 conf | others
CN(C)[C@@H]1C(=O)C(C(N)=O)=C(O)[C@@]2(O)C(=O)C3=C(O)c4c(O)cccc4[C@@](C)(O)C3[C@H](O)C12 (stereo partly drawn) | 16.9 | 2.4 | 42.9* | 68.0* | 27.3* | 11.0 | BSA probe FL=-2.5;TCR-CD3 inh conf=10.9;mABHD4 conf=21.8
CC(Cc1ccc(O)cc1)NCC(O)c1ccc(O)c(O)c1 (stereo not drawn) | 9.1 | 5.6 | 53.6* | 53.0* | 7.5 | 53.2* | mABHD4 conf=60.1*
CCN(CC)C(=O)c1ccc2c(c1)C1C(Cl)C(Sc3ccccc3[N+](=O)[O-])CC1C(C(=O)O)N2 (stereo not drawn) | x | 22.0 | 78.1* | x | x | 76.7*
CN1CCC(c2c[nH]c3ccccc23)C1 (stereo not drawn) | -5.3 | -4.1 | 4.0 | 2.8 | 22.6* | x | BSA probe FL=0.8;TCR-CD3 inh conf=2.7
Nc1ccc(CCN2CCN(c3cccc(C(F)(F)F)c3)CC2)cc1 | 4.2 | 3.5 | -1.2 | -2.7 | 43.9* | x | BSA probe FL=-4.3;TCR-CD3 inh conf=-0.1
COc1ccc2[nH]c3c(c2c1)CCNC3C (stereo not drawn) | 2.1 | 1.4 | -1.0 | -2.9 | -15.9 | x
N#CCCCCC#N | -4.0 | -0.5 | 3.6 | -2.2 | 4.4 | x
CCC(=NCC1CCCO1)c1c(O)n(Cc2ccccc2)c(=O)[nH]c1=O (stereo not drawn) | -12.6 | 0.4 | 0.1 | -5.2 | 7.4 | x
CCCCCCCCCCCCCCCC[N+](C)(C)C | 4.7 | 2.8 | 54.2* | 31.6* | 6.1 | 77.6* | mABHD4 conf=54.8*
CC(C)(C)NC(=O)CN1C(=O)[C@@H](Cc2c[nH]c3ccccc23)N=C(c2ccccc2)c2ccccc21 | 3.1 | x | x | -8.1 | x | x
CCc1nn2c(=O)c(F)c(N3CCNCC3)nc2s1 | -1.8 | x | x | -8.2 | 0.5 | x
Cc1ccc2c(c1Cl)NC(C(=O)O)C1CC(Sc3ccccc3[N+](=O)[O-])C(Cl)C21 (stereo not drawn) | x | 13.8 | 42.8* | x | x | 41.3*
O=c1c2ccccc2nc(/C=C/c2ccccc2)n1-c1ccc(O)cc1 | -13.6 | -0.2 | -36.3 | -12.5 | -3.4 | x
O=c1c2ccccc2nc(/C=C/c2ccc(O)c(O)c2)n1-c1ccccc1 | -9.9 | 12.0 | 64.4* | 19.0 | 4.5 | 87.1*
CN1/C(=C\C=C2C(=O)NC(=S)NC2=O)C(C)(C)c2ccccc21 | 59.8* | -124.1 | -1.4 | -16.5 | -2.5 | x | SIAE confirm=153.3*
CCCN1CCC[C@@H](c2cccc(O)c2)C1 | -1.3 | -0.7 | 2.1 | -5.0 | 2.4 | x
S=P(c1ccccc1)(c1ccccc1)c1c[n+](Cc2ccccc2)c2ccccn12 | -2.4 | x | x | 3.6 | x | x
CCN(CC)c1ccc(N=Cc2c(O)n(-c3ccc(Cl)cc3)c(=O)[nH]c2=O)cc1 | -1.1 | 0.2 | 8.3 | 0.9 | 3.2 | x
Fc1cccc(-c2ccc3c(c2)CN(C(=S)NCCc2ccccc2)Cc2cnnn2-3)c1 | -43.1 | x | x | -7.6 | 0.4 | x
CC/C(=N\NC(=O)c1ccccc1)c1c(O)n(Cc2ccccc2)c(=O)[nH]c1=O | 11.4 | x | x | 5.9 | 21.4* | x | BSA probe FL=1.7;TCR-CD3 inh conf=16.2
Cc1ccc(OP2(=O)Nc3cc(C)c(C)cc3S2)cc1 (stereo not drawn) | 14.6 | -9.1 | 12.9 | 7.8 | 3.1 | x
NP(=O)(OCCCc1ccccc1)Oc1ccc(Cl)cc1 (stereo not drawn) | 48.5* | 35.3* | -4.0 | -2.3 | -1.7 | x | DAGLB confirm=34.8*;SIAE confirm=45.7*
CC[C@]12CCN(CC3(O)CC3)[C@H](Cc3ccc(O)cc31)C2(C)C | -0.1 | x | x | 2.2 | 1.7 | x
CN(C)[C@@H]1C(=O)C(C(N)=O)=C(O)[C@@]2(O)C(=O)C3=C(O)c4c(O)ccc(Cl)c4[C@@](C)(O)C3C[C@@H]12 (stereo partly drawn) | 11.1 | 7.5 | 39.9* | 60.2* | 11.8 | 17.5 | mABHD4 conf=25.4
CC(C)Nc1ccc(Nc2ccccc2)cc1 | 12.1 | 8.7 | 69.2* | 43.1* | -2.8 | 53.0* | mABHD4 conf=34.5*
SMILES | SIAE inh | DAGLB inh | HTRA1 inh | mABHD4 FP | TCR-CD3 inh | HTRA1 conf | others
Cc1cccc(NC(=O)CN2CCN(C(=O)COc3cccc(Br)c3)CC2)c1C | -0.3 | 1.6 | -3.3 | 4.4 | -2.3 | x
CN1C(=O)NC(=O)/C(=C/c2ccc([N+](=O)[O-])o2)C1=O | 4.0 | x | x | -5.4 | 19.5* | x | BSA probe FL=-6.3;TCR-CD3 inh conf=6.7
C=CCCC(NC(=O)OCc1ccccc1)P(=O)(Oc1ccccc1)Oc1ccccc1 (stereo not drawn) | -1.6 | x | x | -8.1 | x | x
CN1CCc2cc3c(c4c2C1Cc1ccccc1-4)OCO3 (stereo not drawn) | 24.5* | 0.0 | 67.6* | 45.5* | 6.8 | 1.7 | mABHD4 conf=49.6*;SIAE confirm=2.5
COc1cccc2c1C(=O)c1c(O)c3c(c(O)c1C2=O)CC(O)(C(C)=NO)CC3OC1CC(N)C(O)C(C)O1 (stereo not drawn) | 55.0* | -12.2 | 56.0* | 59.0* | 143.5* | 66.6* | BSA probe FL=167.1*;TCR-CD3 inh conf=135.8*;mABHD4 conf=58.9*;SIAE confirm=43.8*
CC12CCC3c4ccc(OP(=O)(N5CC5)N5CC5)cc4CCC3C1CCC2=O (stereo not drawn) | 0.9 | 1.1 | -5.9 | 0.0 | -2.6 | x
CCCN1CCc2cc(O)cc3c2[C@H]1Cc1ccc(O)c(O)c1-3 | 14.1 | 2.4 | 61.9* | 68.7* | 2.6 | 48.4* | mABHD4 conf=29.6*
C[C@]12CCC3C(CC[C@H]4C[C@@H](O)CC[C@]34C)C1CC[C@@H]2N (stereo partly drawn) | 2.1 | 0.9 | -6.8 | 1.2 | 0.6 | x

Compound activity deposited in PubChem BioAssay by The Scripps Research Institute Molecular Screening Center.
